In ChEMBL document CHEMBL3259608, “Synthesis of a terphenyl substituted 4-aza-2,3-didehydropodophyllotoxin analogues as inhibitors of tubulin polymerization and apoptosis inducers” (Bioorg Med Chem, 2014):
Calls of active or inactive are those of the source. The rule behind the calls is not given here.

Key:
A549 [1] = experiment: Anticancer activity against human A549 cells after 48 hrs by MTT assay; format: functional, cell-based; details: A549, 48 h
Method in brief: (§1)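 MTT assay: 1×10⁴ cells/well seeded in DMEM with 10% FBS, 24 h at 37°C in CO₂ before dosing. Compounds diluted in medium, vehicle control included, 48 h exposure. MTT (5 mg/mL stock) added for 4 h, formazan dissolved in DMSO, absorbance read at 540 nm. IC50 averaged from three individual experiments.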

HT-29 = experiment: Anticancer activity against human HT-29 cells after 48 hrs by MTT assay; format: functional, cell-based; details: HT-29, 48 h; method in brief: as §1
ACHN = experiment: Anticancer activity against human ACHN cells after 48 hrs by MTT assay; format: functional, cell-based; method in brief: as §1
DU-145 = experiment: Anticancer activity against human DU145 cells after 48 hrs by MTT assay; format: functional, cell-based; details: DU-145, 48 h; method in brief: as §1
HeLa = experiment: Anticancer activity against human HeLa cells after 48 hrs by MTT assay; format: functional, cell-based; method in brief: as §1
A549 [2] = experiment: Cell cycle arrest in human A549 cells assessed as accumulation at sub-G1 phase at 0.5 uM after 48 hrs by propidium iodide staining-based flow cytometric analysis (reference value: 6.47%); format: functional
A549 [3] = experiment: Cell cycle arrest in human A549 cells assessed as accumulation at sub-G1 phase at 1 uM after 48 hrs by propidium iodide staining-based flow cytometric analysis (reference value: 6.47%); format: functional
A549 [4] = experiment: Cell cycle arrest in human A549 cells assessed as accumulation at G0/G1 phase at 0.5 uM after 48 hrs by propidium iodide staining-based flow cytometric analysis (reference value: 78.23%); format: functional
A549 [5] = experiment: Cell cycle arrest in human A549 cells assessed as accumulation at G0/G1 phase at 1 uM after 48 hrs by propidium iodide staining-based flow cytometric analysis (reference value: 78.23%); format: functional
A549 [6] = experiment: Cell cycle arrest in human A549 cells assessed as accumulation at S phase at 0.5 uM after 48 hrs by propidium iodide staining-based flow cytometric analysis (reference value: 3.57%); format: functional
A549 [7] = experiment: Cell cycle arrest in human A549 cells assessed as accumulation at S phase at 1 uM after 48 hrs by propidium iodide staining-based flow cytometric analysis (reference value: 3.57%); format: functional
A549 [8] = experiment: Cell cycle arrest in human A549 cells assessed as accumulation at G2/M phase at 0.5 uM after 48 hrs by propidium iodide staining-based flow cytometric analysis (reference value: 11.73%); format: functional
A549 [9] = experiment: Cell cycle arrest in human A549 cells assessed as accumulation at G2/M phase at 1 uM after 48 hrs by propidium iodide staining-based flow cytometric analysis (reference value: 11.73%); format: functional
Tubulin (Homo sapiens) [10] = biological target: T1, Tubulin (Homo sapiens) (UniProt P68371+Q9H4B7+P0DPH7+P68366+Q13509+Q71U36+P04350+Q3ZCM7+P07437+P68363+Q9BQE3+Q6PEY2+Q13885+Q9BVA1+Q9BUF5); experiment: Inhibition of tubulin (unknown origin) polymerization at 3 uM measured for 1 hr by fluorescence assay relative to control; format: protein-complex assay
Method in brief: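 Tubulin polymerization kit, fluorescence-reporter based. Reaction in PEM buffer with GTP, with or without compound at 3 µM final. Reporter incorporation followed as fluorescence increase (excitation 360 nm, emission 420 nm) for 1 h at 37°C. Mean of two experiments, each in triplicate.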

Tubulin = experiment: Inhibition of tubulin (unknown origin) polymerization measured for 1 hr by fluorescence assay; format: protein-complex assay, Homo sapiens
Tubulin (Homo sapiens) [11] = biological target: T1, Tubulin (Homo sapiens); experiment: Inhibition of alpha-tubulin polymerization in human A549 cells at 1 uM after 48 hrs by immunohistochemical analysis; format: cell-based
Method in brief: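 A549 cells on coverslips treated 48 h at 1 µM. Fixed in 4% paraformaldehyde for 20 min, permeabilised with 0.2% Triton X-100 for 5 min, then methanol overnight. Blocked in 1% BSA, anti-α-tubulin (1:1000) 2 h at room temperature, FITC anti-mouse secondary 1 h. Microtubule network integrity examined by fluorescence microscopy.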

A549 [12] = experiment: Induction of apoptosis in human A549 cells assessed as nuclear condensation at 1 uM after 48 hrs by Hoechst staining-based fluorescence microscopic analysis; format: functional, cell-based
Method in brief: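 10,000 A549 cells on coverslips, 24 h, then fresh medium with compound at 1 µM for 48 h. Vehicle control 0.001% DMSO. Hoechst 33258 added with 4% paraformaldehyde for 30 min at 37°C. Random fields imaged by fluorescence microscopy and scored qualitatively for chromatin condensation and nuclear fragmentation.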

A549 [13] = experiment: Induction of apoptosis in human A549 cells assessed as caspase-3 activation at 1 to 2 uM after 48 hrs by ELISA relative to control; format: functional
Method in brief: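 Colorimetric caspase-3 kit used. A549 cells treated 48 h at 1 and 2 µM, pelleted, washed in PBS, lysed 15 min, spun 15 min. Supernatant assayed by ELISA-based readout, fold change versus untreated control. Mean of two experiments, each in triplicate.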

A549 [14] = experiment: Induction of apoptosis in human A549 cells assessed as DNA fragmentation at 1 uM after 48 hrs by agarose gel electrophoresis; format: functional, cell-based
Method in brief: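 After 24 h settling, 1×10⁶ A549 cells/well treated 48 h at 1 µM. Pellet washed in PBS and lysed. Supernatant given SDS and RNase A for 2 h at 56°C, then proteinase K for 2 h at 37°C. DNA precipitated with ammonium acetate and cold ethanol at -80°C, washed in 80% ethanol, dissolved in TE. Laddering on 2% agarose gel.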

O=C1OCC2=C1C(c1ccc(-c3ccc(-c4cc(F)c(F)c(F)c4)cc3)cc1)c1c(ccc3cn[nH]c13)N2 (configuration not stated)
IC50 (A549 [1]): 3.98 µM | IC50 (HT-29): 8.91 µM | IC50 (ACHN): 7.41 µM | IC50 (DU-145): 6.91 µM | IC50 (HeLa): 5.49 µM

O=C1OCC2=C1C(c1ccc(-c3ccc(-c4ccc(F)cc4)cc3)cc1)c1cc3[nH]ccc3cc1N2 (configuration not stated)
IC50 (A549 [1]): 4.36 µM | IC50 (HT-29): 8.91 µM | IC50 (ACHN): 5.75 µM | IC50 (DU-145): 7.24 µM | IC50 (HeLa): 9.54 µM

O=C1OCC2=C1C(c1ccc(-c3ccc(-c4cc(F)cc(F)c4)cc3)cc1)c1cc3[nH]ccc3cc1N2 (configuration not stated)
IC50 (A549 [1]): 5.49 µM | IC50 (HT-29): 6.45 µM | IC50 (ACHN): 5.75 µM | IC50 (DU-145): 8.7 µM | IC50 (HeLa): 8.51 µM

O=C1OCC2=C1C(c1ccc(-c3ccc(-c4ccc(OC(F)(F)F)cc4)cc3)cc1)c1c(ccc3cn[nH]c13)N2 (configuration not stated)
IC50 (A549 [1]): 0.87 µM | IC50 (HT-29): 1 µM | IC50 (ACHN): 0.95 µM | IC50 (DU-145): 0.98 µM | IC50 (HeLa): 1.24 µM | Activity (A549 [2]): 1.08% | Activity (A549 [3]): 1.01% | Activity (A549 [4]): 64.52% | Activity (A549 [5]): 38.41% | Activity (A549 [6]): 2.39% | Activity (A549 [7]): 2.35% | Activity (A549 [8]): 32.01% | Activity (A549 [9]): 58.23% | inhibition (Tubulin (Homo sapiens) [10]): 60.1% | IC50 (Tubulin): 2.95 µM | inhibition (Tubulin (Homo sapiens) [11]): Active | Activity (A549 [12]): Active | fold change (FC) (A549 [13]): 3 | Activity (A549 [14]): Active

O=C1OCC2=C1C(c1ccc(-c3ccc(-c4ccc(C(F)(F)F)cc4)cc3)cc1)c1c(-c3ccccc3)n[nH]c1N2 (configuration not stated)
IC50 (A549 [1]): 5.75 µM | IC50 (HT-29): 8.51 µM | IC50 (ACHN): 5.24 µM | IC50 (DU-145): 6.45 µM | IC50 (HeLa): 6.16 µM

COc1cc([C@@H]2c3cc4c(cc3[C@H](O)[C@H]3COC(=O)[C@H]23)OCO4)cc(OC)c1OC [PODOFILOX]
IC50 (A549 [1]): 3.09 µM | IC50 (HT-29): 2.29 µM | IC50 (ACHN): 1.93 µM | IC50 (DU-145): 3.21 µM | inhibition (Tubulin (Homo sapiens) [10]): 52%

O=C1OCC2=C1C(c1ccc(-c3ccc(-c4cc(F)cc(Cl)c4)cc3)cc1)c1cc3[nH]ccc3cc1N2 (configuration not stated)
IC50 (A549 [1]): 2.55 µM | IC50 (HT-29): 8.7 µM | IC50 (ACHN): 2.95 µM | IC50 (DU-145): 4.78 µM | IC50 (HeLa): 3.16 µM

O=C1OCC2=C1C(c1ccc(-c3ccc(-c4ccc(C(F)(F)F)cc4)cc3)cc1)c1cc3[nH]ccc3cc1N2 (configuration not stated)
IC50 (A549 [1]): 10 µM | IC50 (HT-29): 7.41 µM | IC50 (ACHN): 7.58 µM | IC50 (DU-145): 12.6 µM | IC50 (HeLa): 16.6 µM

O=C1OCC2=C1C(c1ccc(-c3ccc(-c4ccc(OC(F)(F)F)cc4)cc3)cc1)c1cc3[nH]ccc3cc1N2 (configuration not stated)
IC50 (A549 [1]): 5.12 µM | IC50 (HT-29): 9.33 µM | IC50 (ACHN): 5.37 µM | IC50 (DU-145): 6.02 µM | IC50 (HeLa): 7.41 µM

O=C1OCC2=C1C(c1ccc(-c3ccc(-c4cc(F)cc(F)c4)cc3)cc1)c1c(-c3ccccc3)n[nH]c1N2 (configuration not stated)
IC50 (A549 [1]): 6.72 µM | IC50 (HT-29): 5.83 µM | IC50 (ACHN): 14.1 µM | IC50 (DU-145): 10 µM | IC50 (HeLa): 8.12 µM

O=C1OCC2=C1C(c1ccc(-c3ccc(-c4ccc(F)cc4)cc3)cc1)c1c(ccc3cn[nH]c13)N2 (configuration not stated)
IC50 (A549 [1]): 0.95 µM | IC50 (HT-29): 1.69 µM | IC50 (ACHN): 1.47 µM | IC50 (DU-145): 1.44 µM | IC50 (HeLa): 1.94 µM

COc1cc([C@@H]2c3cc4c(cc3[C@@H](O[C@@H]3O[C@@H]5CO[C@@H](C)O[C@H]5[C@H](O)[C@H]3O)[C@H]3COC(=O)[C@H]23)OCO4)cc(OC)c1O [ETOPOSIDE]
IC50 (A549 [1]): 2.45 µM | IC50 (HT-29): 1.47 µM | IC50 (ACHN): 2.04 µM | IC50 (DU-145): 3.17 µM | IC50 (HeLa): 2.75 µM | Activity (A549 [2]): 4.93% | Activity (A549 [3]): 4.01% | Activity (A549 [4]): 70.74% | Activity (A549 [5]): 46.09% | Activity (A549 [6]): 4.24% | Activity (A549 [7]): 3.76% | Activity (A549 [8]): 20.09% | Activity (A549 [9]): 46.14%

O=C1OCC2=C1C(c1ccc(-c3ccc(-c4cc(F)cc(Cl)c4)cc3)cc1)c1c(ccc3cn[nH]c13)N2 (configuration not stated)
IC50 (A549 [1]): 7.41 µM | IC50 (HT-29): 9.42 µM | IC50 (ACHN): 9.33 µM | IC50 (DU-145): 12.6 µM | IC50 (HeLa): 7.53 µM

O=C1OCC2=C1C(c1ccc(-c3ccc(-c4cc(F)c(F)c(F)c4)cc3)cc1)c1c(-c3ccccc3)n[nH]c1N2 (configuration not stated)
IC50 (A549 [1]): 4.36 µM | IC50 (HT-29): 6.45 µM | IC50 (ACHN): 7.52 µM | IC50 (DU-145): 6.5 µM | IC50 (HeLa): 7.07 µM

O=C1OCC2=C1C(c1ccc(-c3ccc(-c4ccc(OC(F)(F)F)cc4)cc3)cc1)c1c(-c3ccccc3)n[nH]c1N2 (configuration not stated)
IC50 (A549 [1]): 0.98 µM | IC50 (HT-29): 1.77 µM | IC50 (ACHN): 4.07 µM | IC50 (DU-145): 1.12 µM | IC50 (HeLa): 2.23 µM

O=C1OCC2=C1C(c1ccc(-c3ccc(-c4ccc(C(F)(F)F)cc4)cc3)cc1)c1c(ccc3cn[nH]c13)N2 (configuration not stated)
IC50 (A549 [1]): 1.16 µM | IC50 (HT-29): 2.39 µM | IC50 (ACHN): 2.75 µM | IC50 (DU-145): 4.89 µM | IC50 (HeLa): 7.09 µM

O=C1OCC2=C1C(c1ccc(-c3ccc(-c4cc(F)cc(Cl)c4)cc3)cc1)c1c(-c3ccccc3)n[nH]c1N2 (configuration not stated)
IC50 (A549 [1]): 2.88 µM | IC50 (HT-29): 6.3 µM | IC50 (ACHN): 3.16 µM | IC50 (DU-145): 5.75 µM | IC50 (HeLa): 6.02 µM

O=C1OCC2=C1C(c1ccc(-c3ccc(-c4ccc(F)cc4)cc3)cc1)c1c(-c3ccccc3)n[nH]c1N2 (configuration not stated)
IC50 (A549 [1]): 1.47 µM | IC50 (HT-29): 3.31 µM | IC50 (ACHN): 2.18 µM | IC50 (DU-145): 4.16 µM | IC50 (HeLa): 3.8 µM

O=C1OCC2=C1C(c1ccc(-c3ccc(-c4cc(F)c(F)c(F)c4)cc3)cc1)c1cc3[nH]ccc3cc1N2 (configuration not stated)
IC50 (A549 [1]): 5.49 µM | IC50 (HT-29): 6.6 µM | IC50 (ACHN): 6.45 µM | IC50 (DU-145): 13.2 µM | IC50 (HeLa): 10.5 µM
